Laboratory results reported in ChEMBL document CHEMBL3627632, “Novel 1,4-naphthoquinone-based sulfonamides: Synthesis, QSAR, anticancer and antimalarial studies” (Eur J Med Chem, 2015).

How the values were obtained:
Vero = experiment: Cytotoxicity against African green monkey Vero cells after 4 days by GFP detection method; type: cell-based; details: Chlorocebus sabaeus, 96 h
Method in brief: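 Vero cells stably transfected with pEGFP-N1, kept in MEM with 10% heat-inactivated FBS, 2 mM L-glutamine, 1 mM pyruvate, 0.8 mg/mL geneticin at 37 °C, 5% CO2. Cells at 3.3 × 10^4 cells/mL added to compounds prediluted in 0.5% DMSO, 384-well, 4 days. GFP fluorescence read at ex 485/em 535 nm, day-0 background subtracted. IC50 from 6-point 3-fold dilution curves.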

Plasmodium falciparum = experiment: Antimalarial activity against multidrug-resistant Plasmodium falciparum K1 infected in human erythrocytes after 48 hrs by [3H]hypoxanthine incorporation assay; type: functional, organism-based
Method in brief: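 K1 parasites kept in RPMI 1640 with 20 mM HEPES, 32 mM NaHCO3, 10% human serum and 3% erythrocytes, at 37 °C under 3% CO2. Ring-stage culture (1.5% haematocrit, 1% parasitemia) was exposed to compound for 24 h at 0.1% DMSO final. 0.5 µCi [3H]hypoxanthine was then added for a further 24 h. Incorporation was scintillation-counted, and growth was expressed as treated/untreated cpm ×100.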

[1] = Cytotoxicity against HuCCa1 cells after 48 hrs by MTT assay; type: functional, cell-based; details: Homo sapiens, HuCC-A1, 48 h
Method in brief: (§1)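 Adherent cells seeded at 10,000-20,000 per well and preincubated 24 h at 37 °C, 5% CO2. Serial dilutions of compound added in an equal volume of medium, DMSO as negative control, then 48 h further incubation. Surviving cells measured by MTT. IC50 is the concentration giving 50% growth inhibition relative to the DMSO control.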

HepG2 = experiment: Cytotoxicity against human HepG2 cells after 48 hrs by MTT assay; type: functional, cell-based; details: HepG2, 48 h; method in brief: as §1
A549 = experiment: Cytotoxicity against human A549 cells after 48 hrs by MTT assay; type: functional, cell-based; details: A549, 48 h
Method in brief: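 Adherent cells seeded at 10,000-20,000 per well and preincubated 24 h at 37 °C, 5% CO2. Serial dilutions of compound added in an equal volume of medium, DMSO as negative control, then 48 h further incubation. Surviving cells measured by MTT.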

[2] = Cytotoxicity against human MOLT3 cells after 48 hrs by XTT assay; type: functional, cell-based; details: MOLT-3, 48 h
Method in brief: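 Suspension MOLT-3 cells seeded at 10,000-20,000 per well and preincubated 24 h at 37 °C, 5% CO2. Compound serial dilutions added in an equal volume of medium, DMSO as negative control, then 48 h. Surviving cells measured by XTT. IC50 is the concentration inhibiting growth 50% relative to the DMSO control.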

[3] = Plasmodium falciparum, K1, read-out: IC50

| Compound | IC50 (Vero) [µM] | IC50 (Plasmodium falciparum) | IC50 [1] [µM] | IC50 (HepG2) [µM] | IC50 (A549) [µM] | IC50 [2] [µM] | IC50 (Plasmodium falciparum; [3]) [µM] |
| --- | --- | --- | --- | --- | --- | --- | --- |
| Cc1c2ccncc2c(C)c2c1[nH]c1ccccc12 [ELLIPTECINE] | 4.05 | – | – | – | – | – | – |
| O=C1C(Cl)=C(Nc2ccc(S(=O)(=O)NCc3ccccn3)cc2)C(=O)c2ccccc21 | 10.8 | Not Active | 5 | 3.3 | 5.88 | 1.37 | – |
| C[C@H]1[C@@H](O)O[C@@H]2O[C@@]3(C)CC[C@H]4[C@H](C)CC[C@@H]1[C@@]24OO3 [ARTENIMOL] | – | – | – | – | – | – | 0.00142 |
| O=C1C(Cl)=C(Nc2cccc(S(=O)(=O)NCCc3ccccn3)c2)C(=O)c2ccccc21 | 20.2 | Not Active | 5.77 | 5.13 | 3.93 | 2.2 | – |
| COc1cc2c(cc1OC)CN(S(=O)(=O)c1ccc(NC3=C(Cl)C(=O)c4ccccc4C3=O)cc1)CC2 | 0.944 | – | 5.21 | 14.4 | 20.2 | 1.73 | 2.8 |
| O=C1C(Cl)=C(Nc2cccc(S(=O)(=O)N3CCc4ccccc4C3)c2)C(=O)c2ccccc21 | 4.2 | – | 6.08 | 11 | 21.9 | 1.92 | 7.27 |
| O=C1C(Cl)=C(Nc2ccc(S(=O)(=O)N3CCc4ccccc4C3)cc2)C(=O)c2ccccc21 | 20.3 | – | 57.8 | 36.9 | 48.4 | 8.56 | 14.7 |
| O=C1C(Cl)=C(Nc2ccc(S(=O)(=O)NCCc3ccccc3)cc2)C(=O)c2ccccc21 | > 107 | Not Active | 4.93 | 6.27 | 11.2 | 2.18 | – |
| O=C1C(Cl)=C(Nc2ccc(S(=O)(=O)NCCc3ccccn3)cc2)C(=O)c2ccccc21 | 99.9 | Not Active | 5.88 | 10.3 | 31.4 | 1.37 | – |
| COc1cccc2c1C(=O)c1c(O)c3c(c(O)c1C2=O)C[C@@](O)(C(=O)CO)C[C@@H]3O[C@H]1C[C@H](N)[C@H](O)[C@H](C)O1 [DOXORUBICIN] | – | – | 0.42 | – | – | – | – |
| O=C1C(Cl)=C(Nc2cccc(S(=O)(=O)NCc3ccccn3)c2)C(=O)c2ccccc21 | 2.82 | Not Active | 3.66 | 4.56 | 2.31 | 2.38 | – |
| COc1ccc(CCNS(=O)(=O)c2cccc(NC3=C(Cl)C(=O)c4ccccc4C3=O)c2)cc1OC | 3.76 | – | 8.5 | 9.49 | 27.2 | 4.95 | 10.1 |
| O=C1C(Cl)=C(Nc2cccc(S(=O)(=O)NCCc3ccccc3)c2)C(=O)c2ccccc21 | 3.85 | – | 9.47 | 12.8 | 31.1 | 3.3 | 6.3 |
| COc1cc([C@@H]2c3cc4c(cc3[C@@H](O[C@@H]3O[C@@H]5CO[C@@H](C)O[C@H]5[C@H](O)[C@H]3O)[C@H]3COC(=O)[C@H]23)OCO4)cc(OC)c1O [ETOPOSIDE] | – | – | – | 34 | – | 0.041 | – |
| COc1cc2c(cc1OC)CN(S(=O)(=O)c1cccc(NC3=C(Cl)C(=O)c4ccccc4C3=O)c1)CC2 | 11.2 | – | 26.4 | 43.3 | 63.1 | 2.34 | 8.79 |
| COc1ccc(CCNS(=O)(=O)c2ccc(NC3=C(Cl)C(=O)c4ccccc4C3=O)cc2)cc1OC | 21.1 | – | 5.5 | 6.07 | 13 | 2.05 | 9.96 |
| O[C@@H](c1cc(C(F)(F)F)nc2c(C(F)(F)F)cccc12)[C@H]1CCCCN1 (relative stereo) [(S,R)-MEFLOQUINE] | – | – | – | – | – | – | 0.0269 |
